# Test results from ChEMBL document CHEMBL1121397, “5-substituted 2-amino-6-phenyl-4(3H)-pyrimidinones. Antiviral- and interferon-inducing agents” (1980).
# Tests used:
# Mus musculus [1] = experiment: Tested for in vivo antiviral activity against semliki forest virus in mice after subcutaneous administration; assay type: functional; details: sc
# Procedure, shortened: (§1)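 Mice got a single compound dose by the stated route 18 h before a lethal ip Semliki Forest virus challenge, 24 mice per group. ED50 is the minimum dose protecting 50% of mice, calculated by probit analysis of variance, in mg/kg.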
# Mus musculus [2] = experiment: Tested for in vivo antiviral activity against semliki forest virus in mice after intraperitoneal administration; assay type: functional; details: ip; procedure, shortened: as §1
# Human alphaherpesvirus 1 [3] = experiment: Protective index was measured on herpes simplex virus type 1(HSV-1) infected mice, at dose of 200 mg/kg/day; ip; assay type: functional; details: route intraperitoneal
# Procedure, shortened: (§2)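 Mice inoculated ip with 5.6 × 10^4 pfu HSV-1. Compound given ip in saline at the stated (mg/kg)/day at -40, -28, -20, -3 and +3 h relative to infection. Protection index = (control mortality − treated mortality)/control mortality; >0.25 counted as active.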
# Mus musculus [4] = experiment: Tested for in vivo antiviral activity against semliki forest virus in mice after peroral administration; assay type: functional; details: po; procedure, shortened: as §1
# L929 [5] = experiment: Serum interferon response from a single ip administration of 800 mg/kg employing a plaque-reduction assay.(VSV on L929 cells); assay type: functional, Mus musculus; details: route intraperitoneal
# Procedure, shortened: (§3)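 Serum interferon measured after one ip dose of 800 mg/kg, titrated by VSV plaque reduction on L929 cells. Peak titre within 24 h scored: +++ ≥2000, ++ ≈500-1000, + ≈50-500, ± ≈10-50 units/mL.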
# Human alphaherpesvirus 1 [6] = experiment: Protective index was measured on herpes simplex virus type 1(HSV-1) infected mice, at a dose of 200 mg/kg/day; ip; assay type: functional; details: route intraperitoneal; procedure, shortened: as §2
# L929 [7] = experiment: Serum interferon response from a single ip administration of 800 mg/kg employing a plaque-reduction assay.(VSV on L929 cells); range 500-1000; assay type: functional, Mus musculus; details: route intraperitoneal; procedure, shortened: as §3
# Human alphaherpesvirus 1 [8] = experiment: Protective index was measured on herpes simplex virus type 1(HSV-1) infected mice, at a dose of 100 mg/kg/day; ip; assay type: functional; details: route intraperitoneal
# L929 [9] = experiment: Serum interferon response from a single ip administration of 800 mg/kg employing a plaque-reduction assay.(VSV on L929 cells); range 50-500; assay type: functional, Mus musculus; details: route intraperitoneal; procedure, shortened: as §3
# Human alphaherpesvirus 1 [10] = experiment: Protective index was measured on herpes simplex virus type 1(HSV-1) infected mice. at dose of 100 mg/kg/day; ip; assay type: functional; details: route intraperitoneal
# Human alphaherpesvirus 1 [11] = experiment: Protective index was measured on herpes simplex virus type 1(HSV-1) infected mice, at dose of 100 mg/kg/day; ip; assay type: functional; details: route intraperitoneal
# Human alphaherpesvirus 1 [12] = experiment: Protective index was measured on herpes simplex virus type 1(HSV-1) infected mice. at a dose of 200 mg/kg/day, ip; assay type: functional; details: route intraperitoneal; procedure, shortened: as §2
# Human alphaherpesvirus 1 [13] = experiment: Protective index was measured on herpes simplex virus type 1(HSV-1) infected mice at 150 mg/kg/day; assay type: functional; procedure, shortened: as §2
SMILES,ED50 (Mus musculus [1]) [mg/kg],ED50 (Mus musculus [2]) [mg/kg],ED50 (Mus musculus [4]) [mg/kg],Interferon response (L929 [5]),other results
Nc1nc(O)c(Cl)c(-c2ccccc2)n1,105,100,90,>=2000 ml,Protection index (Human alphaherpesvirus 1 [3]): 0.62
CCc1c(O)nc(N)nc1-c1ccccc1,> 400,45,280,–,Protection index (Human alphaherpesvirus 1 [6]): 0.57; Interferon response (L929 [7]): 1000 mL
CCCc1c(O)nc(N)nc1-c1ccccc1,–,> 400,–,–,Protection index (Human alphaherpesvirus 1 [8]): 0.13
Nc1nc(O)c(I)c(-c2ccccc2)n1,25,50,> 400,–,Interferon response (L929 [9]): 500 mL; Protection index (Human alphaherpesvirus 1 [10]): 0.86
CCOCCc1c(O)nc(N)nc1-c1ccccc1,> 400,> 800,> 400,–,Protection index (Human alphaherpesvirus 1 [8]): 0.15
Cc1c(O)nc(N)nc1-c1ccccc1,–,185,–,>=2000 ml,Protection index (Human alphaherpesvirus 1 [11]): 0.35
Cc1nc(N)nc(O)c1I,–,200,–,–,Protection index (Human alphaherpesvirus 1 [12]): 0.16; Interferon response (L929 [7]): 1000 mL
C=CCc1c(O)nc(N)nc1-c1ccccc1,> 400,95,> 400,–,Interferon response (L929 [9]): 50 mL; Protection index (Human alphaherpesvirus 1 [6]): 0.43
C#CCc1c(O)nc(N)nc1-c1ccccc1,–,130,> 400,–,–
Cc1nc(N)nc(O)c1Br,–,250,–,1000 mL,Protection index (Human alphaherpesvirus 1 [13]): 0.4
Nc1nc(=O)c(Br)c(-c2ccccc2)[nH]1 [BROPIRIMINE],50,100,100,>=2000 ml,–
